Here are results for 2 substances from publication PMC3153576 (Biochemistry, 2011).

What all share (assay type): binding
In assay [1] the target is T1, PRMT1-SAH complex (Rattus norvegicus, UniProt Q63009). Kind of assay: Stopped-flow association with PRMT1-SAH. In a few lines: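 His-tagged rat PRMT1 expressed in E. coli and Ni-resin purified. PRMT1 (2, 4, 6 μM) was preincubated with 100 μM SAH, then rapidly mixed with 0.4 μM fluorescein-labelled H4 peptide. Fluorescence quench read at ex 495 nm, 510 nm long-pass emission; 4–6 shots averaged. Traces fit double-exponential; kobs versus PRMT1 fit to two-step model for k1, k−1, k2, k−2.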
T1 sequence (Q63009 whole entry, one chain of several): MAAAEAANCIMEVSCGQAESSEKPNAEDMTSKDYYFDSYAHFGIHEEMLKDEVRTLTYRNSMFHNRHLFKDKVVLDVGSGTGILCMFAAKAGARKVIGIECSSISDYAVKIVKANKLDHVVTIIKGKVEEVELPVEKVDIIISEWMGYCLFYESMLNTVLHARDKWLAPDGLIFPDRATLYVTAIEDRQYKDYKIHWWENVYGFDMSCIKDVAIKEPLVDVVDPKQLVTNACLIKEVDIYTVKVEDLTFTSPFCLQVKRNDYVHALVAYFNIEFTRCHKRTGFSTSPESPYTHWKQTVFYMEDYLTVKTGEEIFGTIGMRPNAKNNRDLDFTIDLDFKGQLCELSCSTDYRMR

Assay [2] has as its target T1, PRMT1-SAH complex. The assay can be described thus: Stopped-flow dissociation from PRMT1-SAH. The settings on record: 100 μM SAH. Summed up: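 Trapping experiment using rat His-PRMT1. 0.4 μM fluorescein-labelled H4 peptide (H4FLme1 or H4FLme2) was premixed with 2 μM PRMT1 and 100 μM SAH, then rapidly mixed with 50 μM unlabelled H4(1–20). Fluorescence recovery read at ex 495 nm, 510 nm long-pass emission; 4–6 injections averaged; double-exponential fit.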

The target in another assay is PRMT1 (Rattus norvegicus, UniProt Q63009). The assay can be described thus: Stopped-flow dissociation from PRMT1. The settings on record: compared with second phase in methylation course.
Sequence of PRMT1 (Q63009 whole entry): as the sequence (Q63009 whole entry, one chain of several) above

For “Ac-SGRme1GKGGKGDpr(FL)GKGGAKRHRK [H4FLme1]”, on PRMT1-SAH complex [1] (2 μM PRMT1 in presence of the cofactor), the “Observed first-order rate constant for binding (kobs)” value turned out to be 248 ± 3 s⁻¹. The “Association rate constant with PRMT1-SAH relative to apo PRMT1” value on PRMT1-SAH complex [1] (100 μM SAH) is on record as “two-fold higher”. On PRMT1-SAH complex [1] (two-step binding model (eq 5), 100 μM SAH, 30°C), the “k2 + k−2 (plateau of the slow phase)” value came out at 36 ± 2 s⁻¹. In addition, the “koff from PRMT1-SAH relative to apo-PRMT1” value on PRMT1-SAH complex [2] was “about three-fold lower”. Moreover, the “Dissociation rate constant relative to slow-phase (methylation) rate constants” value on PRMT1 is given as “several thousand-fold larger”.
“Ac-SGRme2GKGGKGDpr(FL)GKGGAKRHRK [H4FLme2]”: the “Dissociation rate constant relative to slow-phase (methylation) rate constants” value on PRMT1 is “several thousand-fold larger”.
